# Measurements from ChEMBL document CHEMBL2331206, “Genomics-guided discovery of thailanstatins A, B, and C As pre-mRNA splicing inhibitors and antiproliferative agents from Burkholderia thailandensis MSMB43” (J Nat Prod, 2013).
# Experiments:
# [1] = test system: HEK293; experiment: Inhibition of Pre-mRNA splicing in human HEK293 cells using biotin-labeled Ad2 pre-mRNA by exonjunction complex (EJC) immunoprecipitation assay
# [2] = Stability of the compound in phosphate buffer at pH 7.4 at 37 degC by HPLC; format: physicochemical
# Summary of the method: (§1)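 Compound (10 µL of 10 mM DMSO stock) added to 10 mL phosphate buffer pH 7.4 containing benzoic acid and DMSO, sealed and held at 37 °C. Samples (20 µL) analysed by reverse-phase C18 HPLC at multiple time points; half-life determined from remaining compound.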
# [3] = test system: DU-145; experiment: Antiproliferative activity against human DU145 cells assessed as growth inhibition measured after 48 hrs by MTT assay; format: functional; conditions: DU-145, 48 h
# Summary of the method: (§2)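 Cells seeded at 10,000 or 15,000 per well, incubated overnight at 37 °C, then exposed to serial three-fold dilutions of compound (10 mM DMSO stocks) for 48 h at 37 °C. MTT added for 4 h at 37 °C, absorbance read at 570 and 690 nm. Viability = 100×(T−T0)/(C−T0) versus vehicle. Triplicate wells; GI50 from log concentration versus normalized viability.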
# [4] = test system: MDA-MB-231; experiment: Antiproliferative activity against human MDA-MB-231 cells assessed as growth inhibition measured after 48 hrs by MTT assay; format: functional; conditions: MDA-MB-231, 48 h
# Summary of the method: as §2
# [5] = test system: SK-OV-3; experiment: Antiproliferative activity against human SKOV3 cells assessed as growth inhibition measured after 48 hrs by MTT assay; format: functional; conditions: SK-OV-3, 48 h
# Summary of the method: as §2
# [6] = Antiproliferative activity against human NCI-H232A cells assessed as growth inhibition measured after 48 hrs by MTT assay; format: functional
# Summary of the method: as §2
# [7] = test system: HEK293; experiment: Inhibition of Pre-mRNA splicing in human HEK293 cells using p32-labeled CDC14-15 pre-mRNA by exonjunction complex (EJC) immunoprecipitation assay; format: functional, cell-based
# [8] = Stability of the compound in phosphate buffer at pH 7 at 37 degC by HPLC; format: physicochemical
# [9] = Stability of the compound in phosphate buffer assessed as compound remaining after 8 to 78 hrs at pH 7.4 at 37 degC by HPLC; format: physicochemical
# Summary of the method: as §1
SMILES,IC50 [1] [nM],half-life [2] [h],GI50 [3] [nM],GI50 [4] [nM],GI50 [5] [nM],GI50 [6] [nM],inhibition [7],half-life [8] [h],Stability [9] [%]
CC(/C=C/[C@H]1O[C@H](CC(=O)O)C[C@@](O)(CCl)[C@@H]1O)=C\C[C@@H]1O[C@H](C)[C@H](NC(=O)/C=C\[C@H](C)OC(=O)C(C)C)C[C@@H]1C [THAILANSTATIN C],6840,25,2.98,8.82,5.57,3.67,,,
CC(=O)O[C@@H](C)/C=C\C(=O)N[C@@H]1C[C@H](C)[C@H](C/C=C(C)/C=C/[C@H]2O[C@](C)(O)C[C@@]3(CO3)[C@@H]2O)O[C@@H]1C,580,8,1.05,2.1,1.06,1.94,Dose-dependent effect,4,38
CC(=O)O[C@@H](C)/C=C\C(=O)N[C@@H]1C[C@H](C)[C@H](C/C=C(C)/C=C/[C@H]2O[C@H](CC(=O)O)C[C@@](O)(CCl)[C@@H]2O)O[C@@H]1C [THAILANSTATIN B],6180,19,3,6.22,4.94,2.5,,,
CC(=O)O[C@@H](C)/C=C\C(=O)N[C@@H]1C[C@H](C)[C@H](C/C=C(C)/C=C/[C@H]2O[C@H](CC(=O)O)C[C@@]3(CO3)[C@@H]2O)O[C@@H]1C [THAILANSTATIN A],650,> 78,1.11,2.58,2.69,2.26,,,65
